From PubChem
In the library only some 2.2% were active in any assay of this set; here they are far more common.
E-sel inducer: E-selectin induction in HUVECs, primary screen, imaging, HUVEC, immunofluorescence imaging, single point | AID 686992, 2013 | normalized: neutral wells 0, TNF-alpha wells 100 | P16581 | 260,000 compounds, 0.37% hits | activation, % at 7.58 µM;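 active = mean E-selectin-positive cell signal at least 10% of the positive control, reached in at least 60% of replicates, without over 20% cell loss; inconclusive = no rule given, readout overlaps actives, possibly toxicity-flagged; inactive = the rest, including those meeting only one limit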
Target sequence (P16581 whole entry, looked up): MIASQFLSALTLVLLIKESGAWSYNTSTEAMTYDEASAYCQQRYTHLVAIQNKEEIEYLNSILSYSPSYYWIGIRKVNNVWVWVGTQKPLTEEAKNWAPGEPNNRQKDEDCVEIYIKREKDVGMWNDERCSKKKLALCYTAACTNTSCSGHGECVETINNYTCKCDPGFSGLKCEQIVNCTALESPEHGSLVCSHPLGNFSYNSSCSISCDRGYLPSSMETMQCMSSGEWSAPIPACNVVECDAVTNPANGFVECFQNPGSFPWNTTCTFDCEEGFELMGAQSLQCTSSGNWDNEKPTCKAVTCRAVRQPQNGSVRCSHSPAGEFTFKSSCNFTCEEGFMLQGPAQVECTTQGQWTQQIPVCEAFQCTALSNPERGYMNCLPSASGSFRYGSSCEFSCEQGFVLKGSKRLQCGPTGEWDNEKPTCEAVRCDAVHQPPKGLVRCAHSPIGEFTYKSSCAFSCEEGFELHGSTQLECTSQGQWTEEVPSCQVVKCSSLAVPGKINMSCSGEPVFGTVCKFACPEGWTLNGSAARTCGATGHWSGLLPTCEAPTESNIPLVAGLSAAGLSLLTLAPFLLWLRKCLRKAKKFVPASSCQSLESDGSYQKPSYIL
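assay system = HUVEC, human umbilical vein endothelial cells | input = 3,000 HUVEC seeded per well | medium = EGM-2 growth medium on 0.1% gelatin-coated wells | dosing = one compound dose added by pin transfer | signal = immunofluorescence imaging | read-out basis = % PE-positive cells | control set = TNF-alpha, DMSO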
Statin myotox sup: suppressors of statin myotoxicity in C2C12 myotubes, primary screen, cell-based, single point, plate reader; C2C12 myotubes + simvastatin, ATP luminescence, 48 h; scaled: DMSO 0, geranylgeraniol control 100; AID 602340, 2012; 330,000 compounds, 0.78% hits; rescue of ATP level, % at 7.49 µM;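 active = mean ATP rescue above about 67%, or every replicate alone reaching that limit, limit read from the data, passing the limit was not always enough; inconclusive = no clear call, values can overlap the other calls; inactive = mean under the limit and some replicate under it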;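 also: myotubes were challenged with 10 µM simvastatin during compound exposure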
DENV2 CPE rescue: inhibitors of DENV2 cytopathic effect, primary screen, cell-based, plate reader, single concentration; DENV2-infected cells, cytopathic effect rescue; CPE inhibition, % at 9.99 µM; 350,000 compounds, 1.7% hits; in the data active = CPE inhibition above about 20%, passing the limit was not always enough; inconclusive = no clear call, values can overlap the other calls; tested in BHK-21 cells;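 also: 0% = median of neutral control wells and 100% = median of positive control wells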
* marks the source's active call; other numbers are inactive results; ? = inconclusive; . = no result given; ! = a repeat was not active.

SMILES | E-sel inducer | Statin myotox sup | DENV2 CPE rescue
COc1cccc(NS(=O)(=O)c2ccc3c(c2)CCCN3C(C)=O)c1 | . | . | -1
COc1ccc(NC(=O)N(C)C[C@@H]2Oc3c(NS(=O)(=O)c4cn(C)cn4)cccc3C(=O)N([C@@H](C)CO)C[C@@H]2C)cc1 | -12 | . | -6
COc1cccc(NC(=O)N[C@@H]2CC[C@@H](CC(=O)N3CCOCC3)O[C@@H]2CO)c1 | -1 | 7 | 64*
C[C@@H]1CN([C@@H](C)CO)C(=O)Cc2cc(NC(=O)Nc3cccc4ccccc34)ccc2O[C@H]1CN(C)C(=O)Nc1cccc2ccccc12 | 1 | . | 45*
COc1ccc(CN(C)C[C@H]2Oc3c(NS(=O)(=O)c4ccc(C)cc4)cccc3C(=O)N([C@H](C)CO)C[C@H]2C)cc1 | 1 | -21 | -3
Cc1noc(C)c1S(=O)(=O)N(C)C[C@H]1Oc2ccc(NC(=O)Cc3ccccc3)cc2CC(=O)N([C@H](C)CO)C[C@H]1C | 26 | -10 | -3
Cc1cccc(C)c1NC(=S)NC1CCCCC1 | 0 | . | 68*
Cc1noc(C)c1S(=O)(=O)N(C)C[C@@H]1Oc2ccc(NS(=O)(=O)c3ccccc3)cc2CC(=O)N([C@H](C)CO)C[C@H]1C | -1 | 27 | -13
COc1ccc(NC(=S)N2CCC(C(=O)c3ccc(Cl)cc3)CC2)cc1 | . | 0 | 6
CNC[C@H]1Oc2ccc(NC(=O)C3CC3)cc2CC(=O)N([C@@H](C)CO)C[C@@H]1C | 0 | -2 | 3
OCCNc1nc(Nc2ccccc2C(F)(F)F)nc(N2CCCC2)n1 | 0 | 10 | -8
COc1ccccc1C(=O)Nc1ccc2c(c1)C(=O)N(C)[C@@H]1CC[C@H](CC(=O)NCc3ccc(Cl)c(Cl)c3)O[C@@H]1CO2 | 0 | 16 | -10
C/C(NCc1ccccc1)=C(\C#N)C(=O)NCc1ccccc1 | . | -20 | .
C/C=C/c1ccc([C@@H]2[C@@H](CO)N(C(C)=O)C23CN(C(=O)c2ccncc2)C3)cc1 | 1 | . | 25*
C[C@H](CO)N1C[C@H](C)[C@H](CN(C)Cc2ccccc2C(F)(F)F)OCc2ccccc2-c2c(n(C)c3ccccc23)C1=O | 19 | . | 26*
CN1CCCCN2[C@H](CO)[C@H](c3ccc(-c4ccccc4)cc3)[C@H]2C1 | 0 | 6 | ?
COc1ccc(NC(=O)Nc2ccc3c(c2)C(=O)N([C@H](C)CO)C[C@@H](C)[C@@H](CN(C)C(=O)C2CCCCC2)OCCCC[C@H](C)O3)cc1 | 2 | 8 | 46*!
O=C(C[C@H]1C=C[C@@H](NC(=O)C2CCC2)[C@H](CO)O1)NCc1ccncc1 | 0 | 7 | 0
CCCCCN(C(=O)CCc1cn(CCCCC)c2ccccc12)c1ccc(N(C)c2ccccn2)cc1 | 0 | . | -16
C[C@H](CO)N1C[C@H](C)[C@@H](CN(C)C(=O)Nc2ccccc2)Oc2ccc(NS(=O)(=O)c3ccccc3)cc2CC1=O | 0 | -2 | 1
CC(C)CNS(=O)(=O)c1cc(C(=O)O)c(Cl)cc1Cl | 7 | . | 3
C=CCC[C@@H](Cc1ccc(F)cc1)C(=O)OC[C@@H]1CCCN1C(=O)[C@H](CC=C)CC(=O)N[C@H](CO)Cc1ccccc1 | 0 | 11 | 20*
O=C(CN1CCOCC1)NCC[C@@H]1CC[C@H](NC(=O)Nc2ccc(Cl)cc2)[C@@H](CO)O1 | 1 | -5 | 0
Cc1ccccc1S(=O)(=O)N1CC(=O)N2[C@H](CO)[C@@H](c3ccc(C#CCN(C)C)cc3)[C@@H]2C1 | 1 | . | 34*
CC(C)NC(=O)N(C)C[C@@H]1Oc2cc(-c3ccncc3)ccc2S(=O)(=O)N([C@@H](C)CO)C[C@H]1C | 0 | -8 | 11
SMILES | E-sel inducer | Statin myotox sup | DENV2 CPE rescue
CCOC(=O)c1nn(-c2ccc(C)cc2)c(C)c1C(C)=O | . | -10 | .
COc1ccc(NC(=O)N(C)C[C@@H]2OCc3cnnn3CCCC(=O)N([C@@H](C)CO)C[C@@H]2C)cc1 | -3 | -2 | 24*!
CC(Cc1ccccc1)NC(=O)C1CCCNC1=O (centres undefined) | . | 2 | -4
Cc1ccc(S(=O)(=O)Nc2ccc3c(c2)C(=O)N([C@@H](C)CO)C[C@H](C)[C@@H](CN(C)C(=O)Nc2ccccc2)OCCCC[C@@H](C)O3)cc1 | 0 | . | -3
C[C@H]1CN([C@@H](C)CO)C(=O)c2cc(-c3ccc(F)cc3)cnc2O[C@H]1CN(C)C(=O)c1ccc(F)cc1 | 0 | 8 | 19
CO[C@@H]1CN(C)C(=O)c2ccc(NC(=O)C3CCCC3)cc2OC[C@@H](C)NC[C@@H]1C | 0 | -8 | -7
